# dFosB act: activators of mouse delta FosB homodimer; P13346; 340,000 tested, 0.99% active; activation, % at 25 µM; AID 493131; purified delta FosB, TAMRA-CDK5 oligo fluorescence polarization; percent of positive-control signal above neutral wells;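 active means mean activation above about 17%, with every replicate also reaching it, limit read from the data, passing the limit was not always enough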
# SR-BI uptake up: SR-BI HDL lipid transfer activation | CHO ldlA[mSR-BI] cells, DiI-HDL uptake fluorescence, 3 h; 100 = double the neutral-control signal | 320,000 tested, 0.096% active | activation, % at 12.5 µM;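 active means mean replicate activation of at least 60% and every replicate at or above 60%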
#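 System: LDL receptor-deficient CHO ldlA cells overexpressing murine SR-BI | Timing: 3 h uptake period with compound, 37 °C | Medium: HEPES-buffered (25 mM, pH 7.4) F12 plus 0.5% BSA | Dosing: Single-point compound dose | Signal: Bottom-read fluorescence, 550/595 nm | Read-out: Retained DiI signal reflecting DiI-HDL uptake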
# XiGFP reactiv: activators of X-chromosome reactivation in mouse fibroblasts | XiGFP mouse fibroblasts, % GFP-positive cells imaging, 3 d; cells co-treated with 5-aza-dC sensitizer; scaled so ellipticine positive control = 100% | activation, % at 7.58 µM | 360,000 tested, 0.055% active;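 active means mean normalized replicate activation at least 10% and every replicate at or above 10%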
#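 assay system = SV40-immortalized XiGFP fibroblast cells, line 68-5-11 | buffer or medium = DMEM plus 5-aza-dC sensitizer | doses = single-point pinned compound dosing | times = 3-day compound exposure, then 15 min fixation at room temperature | benchmarks = positive control ellipticine, 6 µM final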
# rRNA inh HTS: selective bacterial rRNA inhibition in E. coli; GFP signal change (wild-type ribosome), % (test concentration not listed); 350,000 tested, 1.6% active; E. coli WT GFP vs humanized-ribosome RFP mutants, fluorescence, 24 h; active compounds read low; DMSO median 0, no signal -100; AID 720706;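 active means significant combined selectivity score with lowered wild-type GFP, culture density cut under 30%, mutant RFP and density less affected; inactive means any of these conditions unmet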
# PvdQ acylase: blocks Pseudomonas aeruginosa PvdQ acylase activity | AID 488965 | inhibition, % at 10 µM | purified PvdQ acylase, fluorescence plate reader | 340,000 tested, 0.063% active; in the data active means inhibition above about 30%, passing the limit was not always enough
# SR-BI DiI inh: blocks mouse SR-BI lipid uptake from DiI-HDL. ldlA[mSR-BI] CHO cells, DiI-HDL uptake fluorescence, 3 h. inhibition, % at 12.5 µM. 320,000 tested, 0.96% active. AID 488896;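 active means mean replicate inhibition of at least 70% and a set share of replicates each scoring 70 or more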
# Target sequence (Q61009 whole entry, looked up): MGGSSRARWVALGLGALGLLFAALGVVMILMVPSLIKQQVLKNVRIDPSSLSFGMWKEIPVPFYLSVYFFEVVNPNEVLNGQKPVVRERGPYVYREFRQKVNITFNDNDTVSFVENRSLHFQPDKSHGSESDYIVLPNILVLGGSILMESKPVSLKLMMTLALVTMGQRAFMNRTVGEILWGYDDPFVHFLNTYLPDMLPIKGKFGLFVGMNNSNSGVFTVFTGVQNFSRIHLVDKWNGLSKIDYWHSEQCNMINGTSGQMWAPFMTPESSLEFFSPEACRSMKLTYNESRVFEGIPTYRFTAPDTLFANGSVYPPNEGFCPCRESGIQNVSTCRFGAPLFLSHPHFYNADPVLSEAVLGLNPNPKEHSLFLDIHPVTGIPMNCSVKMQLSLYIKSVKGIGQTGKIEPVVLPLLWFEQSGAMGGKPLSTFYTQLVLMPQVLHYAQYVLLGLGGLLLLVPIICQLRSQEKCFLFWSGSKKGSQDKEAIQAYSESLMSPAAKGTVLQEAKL
# A number is an active result; . = inactive; ? = inconclusive; / = not tested or not shown. A selection: hits, their analogues and other compounds. The true share with any hit is near 2.6%.
SMILES,dFosB act,SR-BI uptake up,XiGFP reactiv,rRNA inh HTS,PvdQ acylase,SR-BI DiI inh
O=P1(Oc2ccccc2)C[C@@H](O)[C@@H](O)[C@H](COCc2ccccc2)O1 (some centres not stated),.,.,.,.,.,.
O=c1c(C=NCc2cccs2)c(O)n(C2CCCCC2)c(=O)n1C1CCCCC1,.,.,/,/,.,.
COc1ccc(S(=O)(=O)N2CC3CC(C2)c2cccc(=O)n2C3)cc1 (configuration not stated),.,.,.,.,.,.
COc1ccc(CN2C(=O)NC(=O)/C(=C/c3cc(OC)c(OC)c(OC)c3)C2=O)cc1,.,.,.,.,.,.
CN1CCN(Cc2nc3ccccc3n2C)CC1,.,.,/,/,.,.
COC(=O)C1C(c2ccc(I)cc2)CC2CCC1N2C (configuration not stated),/,/,/,.,/,/
O=C(NCCN1CCOCC1)c1ccc(Cl)nc1Cl,.,.,.,.,.,.
O=C1NCN(c2ccccc2)C12CCN(C(c1nnnn1C1CCCCC1)C1CC1)CC2 (configuration not stated),/,/,.,.,/,/
O=C(N/N=C/c1c(O)n(Cc2ccco2)c(=O)[nH]c1=O)c1ccccc1O,.,.,.,.,.,80.3
COC(=O)C1=C(C(=O)OC)C2OC1c1cc3ccccc3cc12,.,.,.,-18.7,.,.
COC(=O)C1=C(c2ccc3ccccc3c2)C[C@@H]2CC[C@H]1N2C,.,.,.,.,.,.
COC(=O)C1=C(N)Oc2cc(C)oc(=O)c2C12C(=O)Nc1ccccc12 (configuration not stated),.,.,.,-23.2,.,.
O=C(Cc1ccccc1)N1CCCCN2[C@H](CO)[C@H](c3ccc(-c4ccccc4)cc3)[C@H]2C1,/,/,.,.,/,/
COc1cc2c(cc1OC)-c1c(OC)c(OC)cc3c1[C@H](C2)[N+](C)(C)CC3,.,.,.,-24.6,.,.
O=C(c1cc(Br)ccc1Cl)N1CCC2(CC1)OCCO2,.,.,/,/,.,.
COc1ccc(OC)c(C(c2c(O)c3ccccc3oc2=O)c2c(C)n(C)n(-c3ccccc3)c2=O)c1 (configuration not stated),.,/,.,.,.,/
Cc1nc2ccccc2c(=O)n1/N=C/c1cc(Br)cc(Br)c1O,.,.,.,-21.8,.,85.4
NC1=C([N+](=O)[O-])C(c2ccc3c(c2)OCO3)c2c(c3ccccc3oc2=O)O1 (configuration not stated),/,/,.,-29,/,/
CC(C)c1ccc(-n2c(O)c(/C=N/NC(=O)c3ccncc3)c(=O)[nH]c2=O)cc1,.,.,.,.,.,.
Cc1cccc(S(=O)(=O)N2[C@@H]3Cn4c(ccc(-c5ccc(F)cc5)c4=O)[C@H]2[C@@H](C(=O)O)[C@@H]3CO)c1,/,/,.,.,/,/
O=c1c(C=NCCN2CCNCC2)c(O)n(C2CCCCC2)c(=O)n1C1CCCCC1,41.3,.,/,/,.,.
CCN(CC)C(=O)c1ccc(NC(=O)COc2ccc([N+](=O)[O-])cc2Cl)cc1,.,.,.,/,.,.
Cc1c(C(c2ccc(O)cc2)c2c(O)c3ccccc3oc2=O)c(=O)n(-c2ccccc2)n1C (configuration not stated),.,.,.,-13.7,.,.
COc1cc(C(=O)Nc2ccc(Br)cc2C(=O)c2ccccc2)cc(OC)c1OC,.,.,/,/,.,81.0
c1ccc2c(c1)[nH]c1cnccc12,.,.,.,/,.,.
SMILES,dFosB act,SR-BI uptake up,XiGFP reactiv,rRNA inh HTS,PvdQ acylase,SR-BI DiI inh
O=C(c1cc2cc(Br)ccc2[nH]1)N1CCC2(CC1)OCCO2,.,424.3,.,.,.,.
COc1ccc(CC(C)Nc2cccc(F)c2)cc1 (configuration not stated),.,.,.,.,36,.
CC(=O)O[C@H]1CCC2C3CCC4=CC(=O)CCC4=C3C=C[C@@]21C (some centres not stated),.,.,.,-17.9,.,.
O=[N+]([O-])c1ccc(N2CCCCC2)c2ncccc12,.,.,.,-42.9,.,.
COC(=O)c1ccc(CN2CCN(Cc3ccccc3)CC2)cc1,.,.,/,/,.,.
Cc1cccc(NP(=O)(Oc2ccccc2F)Oc2ccccc2F)c1C,.,.,.,-28.6,.,.
CN1C(=O)N(C)C(=O)C2(Cc3cc([N+](=O)[O-])ccc3N3CCN(C(=O)c4ccccc4)CC32)C1=O (configuration not stated),.,.,.,.,.,.
COc1ccc(C(=O)C(C)(C)NO)cc1,.,.,/,/,.,.
O=c1c2ccccc2nc(/C=C/c2ccc(O)cc2)n1-c1ccccc1O,.,.,.,-27.4,.,.
Cc1c2ccncc2c(C)c2c1[nH]c1ccccc12,54.9,.,/,/,.,.
CCC(=O)N1CC(=O)Nc2ccc(Cl)cc2C1c1ccc(F)cc1 (configuration not stated),.,.,/,/,.,.
O=C(Nc1cccc(Cl)c1)OC1CN2CCC1CC2 (configuration not stated),.,.,.,-38.9,.,.
O=C1NC(=O)C2(Cc3cc([N+](=O)[O-])ccc3N3CCN(C(=O)c4ccccc4)CC32)C(=O)N1 (configuration not stated),.,/,.,-29.3,.,/
CCCCC(=O)N/N=C/c1c(O)n(Cc2ccco2)c(=O)[nH]c1=O,.,.,.,/,.,.
O=C1NC(=O)C(=Cc2ccc(-c3ccccc3[N+](=O)[O-])o2)C(=O)N1,.,.,.,.,.,76.8
CN1CCN(c2ccc(N)c(N3CCN(C)CC3)c2)CC1,56,.,/,/,.,.
Clc1ccccc1CN1CCN(c2ccccc2Cl)CC1,.,.,/,-42.2,.,.
CN(CCc1ccccc1)Cc1ccccc1[N+](=O)[O-],.,.,/,/,.,.
O=c1c2ccccc2nc(-c2cccs2)n1-c1cnccn1,.,.,/,/,.,.
COc1ccc(CCn2c(O)c(C=Nc3ccc(NC(C)=O)cc3)c(=O)[nH]c2=O)cc1OC,23.1,.,.,.,.,.
O=S1(=O)N(CCN2CC=C(c3c[nH]c4cc(F)ccc34)CC2)c2cccc3c2N1CCC3,?,.,.,/,.,79
Cc1cccnc1-n1c(-c2ccccc2)nc2ccccc2c1=O,.,.,/,/,.,.
CN1CCC(N(C)c2nc(-c3ccc([N+](=O)[O-])cc3)nc3ccccc23)CC1,30.1,.,/,/,.,.
CC(C)c1ccc(-n2c(O)c(/C=N/NC(=O)c3ccccc3O)c(=O)[nH]c2=S)cc1,.,.,.,.,.,106.9
Cn1c(NN=O)nc2ccccc21,.,.,.,-23.0,.,.
